According to ChEMBL document CHEMBL2203235, “Optimization of a natural product-based class of γ-secretase modulators” (J Med Chem, 2012):

Tests used:
Liver microsomes [1] = assay: Metabolic stability in human liver microsomes at 1 uM after 60 mins by LC/MS/MS analysis; details: 1 h
[2] = Modulation of gamma secretase in CHO-2B7 cells assessed as reduction in amyloid beta 40 level after 5 hrs by MSD ELISA; assay type: cell-based; details: Cricetulus griseus, CHO-2B7, 5 h
Liver microsomes [3] = assay: (§1) Metabolic stability in human liver microsomes assessed as compound remaining at 1 uM at 60 mins by LC/MS/MS analysis in absence of NADPH; assay type: ADME, Microsome; details: microsomes, 1 h, 1 µM
Outline: (§2)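 Human liver microsomes were run without NADPH as a qualitative read of susceptibility to enzymatic hydrolysis. The read-out was percent parent remaining at 60 min.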

[4] = Modulation of gamma secretase in CHO-2B7 cells assessed as reduction in amyloid beta 42 level after 5 hrs by MSD ELISA; assay type: cell-based; details: Cricetulus griseus, CHO-2B7, 5 h
CHO-2B7 [5] = assay: Modulation of gamma secretase in CHO-2B7 cells assessed as reduction in amyloid beta 40 level at 20 uM after 5 hrs by MSD ELISA; assay type: cell-based; set-up: scale not given: the % may be the effect or the level left; details: Cricetulus griseus
CHO-2B7 [6] = assay: Modulation of gamma secretase in CHO-2B7 cells assessed as reduction in amyloid beta 42 level at 20 uM after 5 hrs by MSD ELISA; assay type: cell-based; set-up: scale not given: the % may be the effect or the level left; details: Cricetulus griseus
[7] = as §1; assay type: ADME, Microsome; details: liver microsomes, read-out: Stability; outline: as §2

Stability (Liver microsomes [1])	Structure (SMILES)	IC50 [2] [µM]	Stability (Liver microsomes [3]) [%]	IC50 [4] [µM]	Activity (CHO-2B7 [5]) [%]	Activity (CHO-2B7 [6]) [%]	remaining at 1 h, 1 µM [7] [%]
Stable	CC(C)[C@@H](OC(=O)N1CCC1)[C@H]1C[C@@H](C)[C@H]2[C@H](O1)[C@H](O)[C@@]1(C)[C@@H]3CC[C@H]4C(C)(C)[C@@H](OC(=O)N5CCC5)CC[C@@]45C[C@@]35CC[C@]21C	10	158	0.47			
	CC(C)[C@@H](OC(N)=O)[C@H]1C[C@@H](C)[C@H]2[C@H](O1)[C@H](O)[C@@]1(C)[C@@H]3CC[C@H]4C(C)(C)[C@@H](OC(=O)N5CCC5)CC[C@@]45C[C@@]35CC[C@]21C				15	40	106
	CC(C)[C@@H](OC(=O)N(C)C)[C@H]1C[C@@H](C)[C@H]2[C@H](O1)[C@H](O)[C@@]1(C)[C@@H]3CC[C@H]4C(C)(C)[C@@H](OC(=O)N5CCOCC5)CC[C@@]45C[C@@]35CC[C@]21C			7.4	17		118
	C[C@@H]1C[C@H]([C@H](O)C(C)(C)O)O[C@H]2[C@H]1[C@@]1(C)CC[C@@]34C[C@@]35CC[C@H](O[C@H]3CN(C(=O)c6nccn6C)CCO3)C(C)(C)[C@@H]5CC[C@H]4[C@]1(C)[C@H]2O			0.13		5	
	CC(C)[C@@H](OC(N)=O)[C@H]1C[C@@H](C)[C@H]2[C@H](O1)[C@H](O)[C@@]1(C)[C@@H]3CC[C@H]4C(C)(C)[C@@H](OC(=O)N5CCOCC5)CC[C@@]45C[C@@]35CC[C@]21C		130	3.4	32		
	CC(C)[C@@H](OC(=O)N1CCC1)[C@H]1C[C@@H](C)[C@H]2[C@H](O1)[C@H](O)[C@@]1(C)[C@@H]3CC[C@H]4C(C)(C)[C@@H](OC(N)=O)CC[C@@]45C[C@@]35CC[C@]21C		150				
	CC(=O)O[C@@H]([C@H]1C[C@@H](C)[C@H]2[C@H](O1)[C@H](O)[C@@]1(C)[C@@H]3CC[C@H]4C(C)(C)[C@@H](O[C@H]5CN(C(=O)CC6CC6)CCO5)CC[C@@]45C[C@@]35CC[C@]21C)C(C)(C)O			0.13	38		2
	CNC(=O)O[C@@H]([C@H]1C[C@@H](C)[C@H]2[C@H](O1)[C@H](O)[C@@]1(C)[C@@H]3CC[C@H]4C(C)(C)[C@@H](O)CC[C@@]45C[C@@]35CC[C@]21C)C(C)(C)O					27	96
	CNC(=O)O[C@H](C(C)C)[C@H]1C[C@@H](C)[C@H]2[C@H](O1)[C@H](O)[C@@]1(C)[C@@H]3CC[C@H]4C(C)(C)[C@@H](OC(N)=O)CC[C@@]45C[C@@]35CC[C@]21C			0.95	40		117
	C[C@@H]1C[C@H]([C@H](O)C(C)(C)O)O[C@H]2[C@H]1[C@@]1(C)CC[C@@]34C[C@@]35CC[C@H](O[C@H]3CN(C(=O)C6(C)COC6)CCO3)C(C)(C)[C@@H]5CC[C@H]4[C@]1(C)[C@H]2O			0.07		50	
	CC(C)[C@@H](OC(N)=O)[C@H]1C[C@@H](C)[C@H]2[C@H](O1)[C@H](O)[C@@]1(C)[C@@H]3CC[C@H]4C(C)(C)[C@@H](OC(=O)NC5CNC5)CC[C@@]45C[C@@]35CC[C@]21C	4	121	0.16			
Stable	CCO[C@@H]([C@H]1C[C@@H](C)[C@H]2[C@H](O1)[C@H](O)[C@@]1(C)[C@@H]3CC[C@H]4C(C)(C)[C@@H](OC(=O)N5CCNC(C(F)(F)F)C5)CC[C@@]45C[C@@]35CC[C@]21C)C(C)(C)O (some centres not stated)			0.39	31		
	COC(=O)OC[C@H]1C[C@@H](C)[C@H]2[C@H](O1)[C@H](O)[C@@]1(C)[C@@H]3CC[C@H]4C(C)(C)[C@@H](O[C@H]5CN(C(=O)CC6CC6)CCO5)CC[C@@]45C[C@@]35CC[C@]21C			0.33	46		59
Stable	CC(C)[C@@H](OC(=O)N1CCC1)[C@H]1C[C@@H](C)[C@H]2[C@H](O1)[C@H](O)[C@@]1(C)[C@@H]3CC[C@H]4C(C)(C)[C@@H](O[C@H]5CN(CC(=O)O)CCO5)CC[C@@]45C[C@@]35CC[C@]21C			0.7	41		
	CC(=O)O[C@@H]([C@H]1C[C@@H](C)[C@H]2[C@H](O1)[C@H](O)[C@@]1(C)[C@@H]3CC[C@H]4C(C)(C)[C@@H](OC(N)=O)CC[C@@]45C[C@@]35CC[C@]21C)C(C)(C)O			0.2	37		
	C[C@@H]1C[C@H]([C@H](OC(=O)N(C)C)C(C)(C)O)O[C@H]2[C@H]1[C@@]1(C)CC[C@@]34C[C@@]35CC[C@H](O)C(C)(C)[C@@H]5CC[C@H]4[C@]1(C)[C@H]2O					53	115
Stable	CCO[C@@H]([C@H]1C[C@@H](C)[C@H]2[C@H](O1)[C@H](O)[C@@]1(C)[C@@H]3CC[C@H]4C(C)(C)[C@@H](OC(=O)NCCNS(=O)(=O)C(F)(F)F)CC[C@@]45C[C@@]35CC[C@]21C)C(C)(C)O			0.71	13		
	CC(C)[C@@H](OC(=O)N(C)C)[C@H]1C[C@@H](C)[C@H]2[C@H](O1)[C@H](O)[C@@]1(C)[C@@H]3CC[C@H]4C(C)(C)[C@@H](OC(N)=O)CC[C@@]45C[C@@]35CC[C@]21C	19	131	0.92			
	CNC(=O)O[C@H](C(C)C)[C@H]1C[C@@H](C)[C@H]2[C@H](O1)[C@H](O)[C@@]1(C)[C@@H]3CC[C@H]4C(C)(C)[C@@H](OC(=O)N5CCC5)CC[C@@]45C[C@@]35CC[C@]21C		152	17	47		
Stable	CC(C)[C@@H](OC(=O)N1CCC1)[C@H]1C[C@@H](C)[C@H]2[C@H](O1)[C@H](O)[C@@]1(C)[C@@H]3CC[C@H]4C(C)(C)[C@@H](OC(=O)N5CCC(F)(F)CC5)CC[C@@]45C[C@@]35CC[C@]21C			9.1	12		
Stable	CC(C)[C@@H](OC(=O)N1CCC1)[C@H]1C[C@@H](C)[C@H]2[C@H](O1)[C@H](O)[C@@]1(C)[C@@H]3CC[C@H]4C(C)(C)[C@@H](OC(=O)NC5CCOCC5)CC[C@@]45C[C@@]35CC[C@]21C			3	27		
	CNC(=O)O[C@H](C(C)C)[C@H]1C[C@@H](C)[C@H]2[C@H](O1)[C@H](O)[C@@]1(C)[C@@H]3CC[C@H]4C(C)(C)[C@@H](OC(=O)N5CCOCC5)CC[C@@]45C[C@@]35CC[C@]21C		139	4.6	17		
	C[C@@H]1C[C@H](COC(=O)N(C)C)O[C@H]2[C@H]1[C@@]1(C)CC[C@@]34C[C@@]35CC[C@H](O[C@H]3CN(C(=O)CC6CC6)CCO3)C(C)(C)[C@@H]5CC[C@H]4[C@]1(C)[C@H]2O			1.2	63		81
Stable	CC(C)[C@@H](OC(=O)N1CCC1)[C@H]1C[C@@H](C)[C@H]2[C@H](O1)[C@H](O)[C@@]1(C)[C@@H]3CC[C@H]4C(C)(C)[C@@H](O[C@H]5CN(C(=O)CNS(=O)(=O)C(F)(F)F)CCO5)CC[C@@]45C[C@@]35CC[C@]21C			1.3	49		
	C[C@@H]1C[C@H]([C@H](O)C(C)(C)O)O[C@H]2[C@H]1[C@@]1(C)CC[C@@]34C[C@@]35CC[C@H](O[C@H]3CN(CC(N)=O)CCO3)C(C)(C)[C@@H]5CC[C@H]4[C@]1(C)[C@H]2O			0.06		0	

Structure (SMILES)	Stability (Liver microsomes [1])	IC50 [2] [µM]	Stability (Liver microsomes [3]) [%]	IC50 [4] [µM]	Activity (CHO-2B7 [5]) [%]	Activity (CHO-2B7 [6]) [%]	remaining at 1 h, 1 µM [7] [%]
CC(C)[C@@H](OC(=O)N1CCC1)[C@H]1C[C@@H](C)[C@H]2[C@H](O1)[C@H](O)[C@@]1(C)[C@@H]3CC[C@H]4C(C)(C)[C@@H](OC(=O)NC5CNC5)CC[C@@]45C[C@@]35CC[C@]21C	Stable	2.6	127	0.1			
CCO[C@@H]([C@H]1C[C@@H](C)[C@H]2[C@H](O1)[C@H](O)[C@@]1(C)[C@@H]3CC[C@H]4C(C)(C)[C@@H](OC(=O)NC)CC[C@@]45C[C@@]35CC[C@]21C)C(C)(C)O	Stable			0.36	47		
CCO[C@@H]([C@H]1C[C@@H](C)[C@H]2[C@H](O1)[C@H](O)[C@@]1(C)[C@@H]3CC[C@H]4C(C)(C)[C@@H](OC(=O)NC5CNC5)CC[C@@]45C[C@@]35CC[C@]21C)C(C)(C)O	Stable	1.9		0.053			92
CCO[C@@H]([C@H]1C[C@@H](C)[C@H]2[C@H](O1)[C@H](O)[C@@]1(C)[C@@H]3CC[C@H]4C(C)(C)[C@@H](OC(N)=O)CC[C@@]45C[C@@]35CC[C@]21C)C(C)(C)O	Stable	3.9		0.21			116
CC(C)[C@@H](OC(=O)N1CCC1)[C@H]1C[C@@H](C)[C@H]2[C@H](O1)[C@H](O)[C@@]1(C)[C@@H]3CC[C@H]4C(C)(C)[C@@H](OC(=O)N5CCOCC5)CC[C@@]45C[C@@]35CC[C@]21C	Stable	11		0.36			104
